Reference: ChEMBL document CHEMBL4765386, “Discovery of tertiary amide derivatives incorporating benzothiazole moiety as anti-gastric cancer agents in vitro via inhibiting tubulin polymerization and activating the Hippo signaling pathway” (Eur J Med Chem, 2020)
Activity calls are given as the source filed them. The rule behind the calls is not given here.

Legend:
MGC-803 [1] = assay: Induction of cell cycle arrest in human MGC-803 cells assessed as downregulation of CDK1 at 20 to 60 nM incubated for 48 hrs by Western blot analysis; format: functional, cell-based; conditions: dose 20-60 nM
Outline: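 Cells grown in RPMI-1640 with 10% FBS, penicillin/streptomycin at 37 °C, 5% CO2. Exposure to 20, 40 or 60 nM for 48 h alongside DMSO control. Lysates denatured, resolved by SDS-PAGE, transferred to PVDF, blocked, then probed with primary and secondary antibodies.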

MGC-803 [2] = assay: Induction of apoptosis in human MGC-803 cells assessed as downregulation of c-IAP2 at 20 to 60 nM incubated for 48 hrs by Western blot analysis; format: functional, cell-based; conditions: dose 20-60 nM
Outline: (§1)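 Western blot on MGC-803 and SGC-7901 cells given 20, 40 and 60 nM compound or DMSO for 48 h. Denatured lysates were run on SDS-PAGE and transferred to PVDF, then probed with primary and secondary antibodies to detect apoptosis-related proteins.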

MGC-803 [3] = assay: Cytotoxicity against human MGC-803 cells harboring SiYAP assessed as increase in cell viability at 20 to 60 nM incubated for 48 hrs by MTT assay; format: cell-based; conditions: mgc-803, 48 h, 0.06 µM, dose 20-60 nM
SGC-7901 [4] = assay: Induction of cell cycle arrest in human SGC-7901 cells assessed as increase in G2/M phase accumulation incubated for 24 hrs by PI staining based flow cytometry analysis; format: functional; conditions: dose 20-60 nM
Outline: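 Cells in RPMI-1640/10% FBS at 37 °C, 5% CO2, exposed to 20, 40 and 60 nM for 24 h before flow cytometric cell-cycle distribution analysis.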

SGC-7901 [5] = assay: Induction of apoptosis in human SGC-7901 cells assessed as late apoptotic cells at 40 nM incubated for 48 hrs by annexin V-FITC and PI staining based flow cytometry analysis (reference value: 2.4 %); format: functional
MGC-803 [6] = assay: Induction of apoptosis in human MGC-803 cells assessed as upregulation of Noxa at 20 to 60 nM incubated for 48 hrs by Western blot analysis; format: functional, cell-based; conditions: dose 20-60 nM; outline: as §1
MGC-803 [7] = assay: Activation of Hippo signaling pathway in human […] cells assessed as downregulation of TEAD at 20 to 60 nM incubated for 48 hrs by Western blot analysis; format: cell-based; conditions: filed as activator, dose 20-60 nM
Outline: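 Western blot on gastric cancer cells exposed to compound or DMSO at 20, 40 and 60 nM for 48 h. Cells were lysed, then the denatured lysates were separated by SDS-PAGE and transferred to PVDF. Membranes were blocked and probed with primary and then secondary antibodies. Hippo pathway proteins were detected.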

In the case of COc1ccc(CN(C(=O)CSc2nc3ccccc3s2)c2cc(OC)c(OC)c(OC)c2)cc1O, the Activity (MGC-803 [1]) was “Active”, the Activity (MGC-803 [2]) was “Active” and the Activity (MGC-803 [3]) was “Non-Toxic”. For the same compound, the Activity (SGC-7901 [4]) was “Dose-dependent effect”, the Activity (SGC-7901 [5]) was 6.8% and the Activity (MGC-803 [6]) was “Active”. The Activity (MGC-803 [7]) was “Active”.
